Screening results deposited in PubChem by The Scripps Research Institute Molecular Screening Center.
CHRM4 agonist – CHRM4 agonism in calcium assay. P08173. CHO-K1 hM4/Gqi5, Fluo-8 calcium fluorescence; vehicle 0%, full acetylcholine response 100%. activation, % at 3 µM. actives 0.14% (n = 360,000);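 active = activation above the run mean over all test wells plus 3 SD, cut at about 32% in these data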;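 also: peak over basal fluorescence ratio per well then scaled between controls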
CHRM4 PAM – CHRM4 positive allosteric modulation. P08173. CHO-K1 hM4/Gqi5, Fluo-8 calcium fluorescence, ACh EC20; 0% = ACh EC20, 100% = maximal ACh. activation, % at 3 µM. actives 0.4% (n = 360,000);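 active = activation above its plate's cutoff, the mean activation of sample wells plus 3 SD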
CHRM5 antagonist – blocks acetylcholine activation of human M5 receptor | P08912 | CHO-hM5 cells, Fluo-8 calcium fluorescence, ACh EC80 | inhibition, % at 3 µM | actives 0.59% (n = 360,000);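 active = inhibition above a per-plate cutoff, the mean of that plate's test compounds plus 3 SD, cut at about 27% in these data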
Target sequence (P08912 whole entry, looked up): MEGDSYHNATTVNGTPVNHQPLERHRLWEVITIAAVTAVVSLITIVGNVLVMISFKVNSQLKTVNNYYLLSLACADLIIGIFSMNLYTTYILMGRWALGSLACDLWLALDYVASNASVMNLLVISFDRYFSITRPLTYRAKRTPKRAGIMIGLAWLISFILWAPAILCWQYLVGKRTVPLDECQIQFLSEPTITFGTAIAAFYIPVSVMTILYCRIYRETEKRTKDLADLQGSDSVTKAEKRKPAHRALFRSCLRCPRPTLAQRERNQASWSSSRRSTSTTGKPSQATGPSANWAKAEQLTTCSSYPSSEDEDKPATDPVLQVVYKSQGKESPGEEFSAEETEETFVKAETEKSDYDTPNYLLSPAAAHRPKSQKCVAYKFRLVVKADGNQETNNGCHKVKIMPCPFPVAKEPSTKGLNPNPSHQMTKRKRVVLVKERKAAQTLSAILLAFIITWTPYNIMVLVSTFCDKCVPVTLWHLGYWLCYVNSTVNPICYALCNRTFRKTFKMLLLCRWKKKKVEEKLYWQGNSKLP
CHRM5 agonist – agonists of human muscarinic M5 receptor (CHRM5) | activation, % at 3 µM | CHO-K1 hM5 cells, Fluo-8 calcium fluorescence; 0% DMSO wells, 100% maximal acetylcholine response | actives 0.19% (n = 360,000) | P08912;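 active = activation above the run's mean over test compounds plus 3 SD, cut at about 23% in these data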;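 also: signal is peak over basal fluorescence ratio across the kinetic read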
M5 PAM – potentiates acetylcholine response at human M5 receptor; P08912; AID 624038; CHO-K1 hM5, Fluo-8 calcium, ACh EC20 PAM; 0% = ACh EC20, 100% = ACh EC100; activation, % at 3 µM; actives 0.3% (n = 360,000);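 active = activation above the run cutoff, the mean activation of all test compounds plus 3 SD, cut at about 18% in these data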
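Probe or stimulus: acetylcholine, EC20 level; Assay system: human M5 receptor in CHO-K1 cells; Schedule: compound preincubation 140 s before EC20 acetylcholine addition; Technique: intracellular calcium via Fluo-8 fluorescence; Dosing: single-point, 3 µM nominal; Read-out basis: percent activation from peak-over-basal fluorescence ratio, scaled EC20-to-EC100 acetylcholine; Repeats: one well per compound, no replicates.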
M4 antag – blocks acetylcholine activation of human M4 receptor; CHO-hM4 cells, ACh EC80, Fluo-8 calcium fluorescence; P08173; inhibition, % at 3 µM; AID 624125; actives 0.73% (n = 360,000);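 active = inhibition above its plate's cutoff, the mean inhibition of sample wells plus 3 SD, cut at about 27% in these data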
Each line names hits and unclear results; the compound was inactive in the other large screens. Hits are enriched below; roughly 1.8% of the tested compounds scored in any of these assays.

O=C(NCCc1cn[nH]c1)c1ccc2oc(CCc3ccccc3)nc2c1	none
CSc1sc(C(=O)NCC2CC2)c2c1S(=O)(=O)N(C)c1ccccc1-2	none
CC[C@H]1C(Nc2ccccc2)C[C@@H]2CCN3C(=O)CC[C@H]1[C@H]23 (stereo partly specified)	none
CC(=NNC(=O)Cn1ccc(C(F)(F)F)n1)c1ccc(-n2ccnc2)cc1	none
COc1ccc(N2CCN(C(=O)c3cc(C)on3)CC2)cc1	none
CN(C)CCC[C@@]1(c2ccc(F)cc2)OCc2cc(C#N)ccc21	M4 antag 29.9
O=c1oc2c3c4c(cc2c(C(F)(F)F)c1CCN1CCOCC1)CCCN4CCC3	M4 antag 29
C/C(CS(=O)(=O)c1ccc(Cl)cc1)=N/NC(N)=S	CHRM4 PAM 20
CCN1CCN(CCNC(=O)c2ccc(/C=C3/Sc4ccccc4N(Cc4ccccc4C)C3=O)cc2)CC1	CHRM4 agonist 33
CCN(Cc1ccncc1)C(=S)Nc1ccccc1	none
CC(C)NC(=O)c1ccc2c(c1)N(CC(=O)N1CCCCC1)C(=O)C(C)(C)O2	none
COc1ccc(C(C)=O)cc1CN1C(=O)C(C)ON=C1c1cccc(C(F)(F)F)c1 (stereo unspecified)	none
COc1ncccc1C(=O)Nc1c(-c2ccccc2)[nH][nH]c1=O	M4 antag 39
CCN1C(=O)[C@H]2[C@H]3CN=C(SCC4CC4)N3[C@@](CC)(C(=O)OC)[C@H]2C1=O	none
O=C(CSc1nnc(COc2ccc(Cl)cc2)o1)N1CCCCC1	none
Cc1cccc(OCC(=O)Oc2ccc(Cl)cc2)c1	none
COC(=O)C1(C(=O)OC)c2ccccc2CN(S(=O)(=O)c2ccc(C)cc2)C1CC(C)=O (stereo unspecified)	none
CCCCNC(=O)CSc1nc2ccc(Nc3nc(N4CCOCC4)nc(N4CCOCC4)n3)cc2s1	none
Cc1nc2ccc(NS(=O)(=O)c3ccc(F)c(F)c3)cc2s1	none
CCOc1ccccc1C(=O)OCC(=O)NCCNC(=O)COC(=O)c1ccccc1OCC	M5 PAM 37.7
COc1ccc(CN(CCC(c2ccccc2)c2ccco2)C(=O)c2ccco2)cc1 (stereo unspecified)	none
Cc1nn(CC(=O)N2CCc3ccccc32)c(C)c1S(=O)(=O)NC(C)(C)C	CHRM4 PAM 16
COC(=O)c1ccc(NC(=S)NC2CCCCC2C)cc1 (stereo unspecified)	CHRM5 antagonist 29
CS(=O)(=O)N(CC(=O)NC1CC2CCC1C2)c1cccc(C(F)(F)F)c1 (stereo unspecified)	none
CN(C)CCCOC(=O)N1c2ccccc2C=Cc2ccccc21	CHRM5 antagonist 81, M4 antag 67
O=C(COC(=O)C1COc2ccccc2O1)NC(=O)Nc1ccc2c(c1)OCCO2 (stereo unspecified)	CHRM4 PAM 23
CC1CCCN(Cc2ccc(OCc3ccccc3)cc2)C1 (stereo unspecified)	M4 antag 37
CC(C)NS(=O)(=O)c1ccc(NC(=O)C(C)Oc2ccc(C(=O)c3ccccc3)cc2)cc1 (stereo unspecified)	CHRM4 agonist 117, CHRM5 antagonist 47, CHRM5 agonist 65, M4 antag 71
Cc1occc1C(=O)NNC(=O)Nc1ccc(F)cc1F	none
CN(C)c1ccc(/C=C/C(=O)c2cccnc2)cc1	CHRM4 agonist 39.1, CHRM5 agonist 106.8
CCC(C(=O)OCC(=O)C1(O)CCC2C3CCC4=CC(=O)CCC4(C)C3C(O)CC21C)C(C)C (stereo unspecified)	M4 antag 28
Cc1cccc2c1N(CCCOc1ccccc1)C(=O)C2=O	CHRM5 agonist 27
COc1ccc(NC(=O)/C(Cl)=C(/Cl)S(=O)Cc2ccccc2)cn1 (stereo unspecified)	CHRM5 antagonist 42, M4 antag 36
CC(=O)Nc1c(O)nc(SCC(=O)N2CCCCC2)[nH]c1=O	CHRM4 PAM 22.9
CC(=O)OCCNc1cc(Sc2nc3ccccc3[nH]2)c2nonc2c1[N+](=O)[O-]	M4 antag 41
Cc1ccc(C)c(NC(=O)c2ccc3c(c2)CCN3S(C)(=O)=O)c1	none
CN(C)c1ccc(CNC(=O)CN(C)S(=O)(=O)c2ccc3c(c2)c(=O)n(C)c(=O)n3C)cc1	CHRM4 PAM 17
Cc1cc(NC(=O)CSCC(=O)Nc2ccc(Cl)c(C(F)(F)F)c2)no1	none
COc1ccc(S(=O)(=O)N2CCC(O)(c3ccc(Cl)cc3)CC2)cc1	none
Cc1c(C(c2ccccc2O)c2c(C)n(C)n(-c3ccccc3)c2=O)c(=O)n(-c2ccccc2)n1C	none
CCN(CC)CCNC1=NCCn2c1cc1cc(OC)ccc12	M5 PAM 20.2
Cc1ccc(NC(=S)NCc2cccnc2)cc1	CHRM4 PAM 16
O=C(NC(Cc1cn(Cc2ccccc2)cn1)C(=O)O)OCC1c2ccccc2-c2ccccc21 (stereo unspecified)	none
CN(C)S(=O)(=O)c1ccc(Cl)c(C(=O)Nc2ccccc2[N+](=O)[O-])c1	none
Cc1oc2c(CN3CCCC3)c(O)ccc2c(=O)c1-c1ccccc1	none
CCOC(=O)c1cccc(N2CC3CNC(=O)C2(C(=O)OC)N3C)c1 (stereo unspecified)	none
O=Cc1ccc(-n2cncn2)cc1	none
Cc1ccc(C2(c3ccc(C)cc3)NC(=O)N(CC(N)=O)C2=O)cc1	none
Cc1ccc(Oc2ncccc2C(=O)NCC(=O)O)cc1	M5 PAM 21
CN1C(=O)N(c2ccc(Cl)cc2)C(C)(O)CC1(C)C (stereo unspecified)	M5 PAM 25
COc1ccc(NC(=O)C2(c3ccccc3)CCCC2)cc1	none
COc1ccc(CN2CCCC(C(=O)c3ccc4c(c3)OCO4)C2)c(F)c1 (stereo unspecified)	M4 antag 61
Cc1onc(-c2c(F)cccc2Cl)c1C(=O)Nc1nccs1	none
COc1cc(-c2noc(C3CCCN(C(=O)c4ccccc4)C3)n2)cc(OC)c1OC (stereo unspecified)	CHRM4 PAM 14
CC1(C)C(=S)N(Cc2ccccc2)c2ccccc21	none
CCCn1c(N)c(C(=O)CSc2nnc3ccccn23)c(=O)n(C)c1=O	CHRM4 PAM 27
O=C1CCC([N+](=O)[O-])C(c2ccccc2F)N1 (stereo unspecified)	none
O=[N+]([O-])c1cc(S(=O)(=O)NCCN2CCOCC2)ccc1Sc1nnnn1-c1ccccc1	M4 antag 49
C[C@@]12C(=O)Nc3cc(F)ccc3C(=O)N1[C@H]1c3ccccc3OC[C@@H]1[C@@H]2c1ccccc1	M4 antag 73
